We go through two molecules from ChEMBL document CHEMBL1137262, “Design and synthesis of APTCs (aminopyrrolidinetricarboxylic acids): identification of a new group III metabotropic glutamate receptor selective agonist” (Bioorg Med Chem Lett, 2006).

SMILES strings stand for the structures.

What all share (format): functional, cell-based
In assay [1] the target is Metabotropic glutamate receptor 2 (Rattus norvegicus, UniProt P31421). Put plainly: Activity at rat mGluR2 receptor measured as intracellular calcium concentration in HEK293 cells. In short, it runs like this: (§1)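 HEK293 cells were transfected with the indicated receptor, seeded on polyornithine-coated plates and cultured 24 h. Fluorescence (ex 485/em 525 nm) was read every 1.5 s for 60 s after compound addition. Agonism was scored versus basal signal. Dose–response curves were fitted; means of three experiments in triplicate.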
(In general: Calcium flux is commonly read through the fluorescence of an indicator in the cells.)

Assay [2] deals with Metabotropic glutamate receptor 4 (Rattus norvegicus, UniProt P31423). In words: (§2) Activity at rat mGluR4 receptor measured as intracellular calcium concentration in HEK293 cells. In short, it runs like this: as §1
Assay [3] addresses Metabotropic glutamate receptor 5 (Rattus norvegicus, UniProt P31424). Put plainly: Activity at rat mGluR5 receptor measured as intracellular calcium concentration in HEK293 cells. In short, it runs like this: as §1
For assay [4], the target named is Metabotropic glutamate receptor 6 (Rattus norvegicus, UniProt P35349). Put plainly: Activity at rat mGluR6 receptor measured as intracellular calcium concentration in HEK293 cells. The procedure, abridged: as §1
Assay [5] concerns the target Metabotropic glutamate receptor 7 (Rattus norvegicus, UniProt P35400). In words: Activity at rat mGluR7 receptor measured as intracellular calcium concentration in HEK293 cells. The procedure, abridged:
as §1

Assay [6] addresses Metabotropic glutamate receptor 8 (Rattus norvegicus, UniProt P70579). Put plainly: (§3) Activity at rat mGluR8 receptor measured as intracellular calcium concentration in HEK293 cells. The procedure, abridged:
as §1

For assay [7], the target named is Metabotropic glutamate receptor 4 (Rattus norvegicus) (UniProt P31423). In words: Activity at rat mGluR4 receptor measured as intracellular calcium concentration in HEK293 cells relative to glutamate.
Assay [8] concerns the target Metabotropic glutamate receptor 8 (Rattus norvegicus) (UniProt P70579). In words: Activity at rat mGluR8 receptor measured as intracellular calcium concentration in HEK293 cells relative to glutamate.
For assay [9], the target named is Metabotropic glutamate receptor 4 (Rattus norvegicus) (UniProt P31423). In words: Activity against rat mGluR4 receptor measured as intracellular calcium concentration in HEK293 cells at 450 uM. The conditions noted are these: filed as agonist.
In assay [10] the target is Metabotropic glutamate receptor 8 (Rattus norvegicus) (UniProt P70579). Described as §3. The conditions noted are these: filed as partial agonist. In short, it runs like this:
as §1

The target in assay [11] is Metabotropic glutamate receptor 4 (Rattus norvegicus) (UniProt P31423). The assay is described as §2. The conditions noted are these: filed as agonist. The procedure, abridged:
as §1

The target of assay [12] is Metabotropic glutamate receptor 1 (Rattus norvegicus, UniProt P23385). Put plainly: Activity at rat mGluR1 receptor measured as intracellular calcium concentration in HEK293 cells. The procedure, abridged:
as §1

Chain of Metabotropic glutamate receptor 4 (Rattus norvegicus) (P31423 whole entry): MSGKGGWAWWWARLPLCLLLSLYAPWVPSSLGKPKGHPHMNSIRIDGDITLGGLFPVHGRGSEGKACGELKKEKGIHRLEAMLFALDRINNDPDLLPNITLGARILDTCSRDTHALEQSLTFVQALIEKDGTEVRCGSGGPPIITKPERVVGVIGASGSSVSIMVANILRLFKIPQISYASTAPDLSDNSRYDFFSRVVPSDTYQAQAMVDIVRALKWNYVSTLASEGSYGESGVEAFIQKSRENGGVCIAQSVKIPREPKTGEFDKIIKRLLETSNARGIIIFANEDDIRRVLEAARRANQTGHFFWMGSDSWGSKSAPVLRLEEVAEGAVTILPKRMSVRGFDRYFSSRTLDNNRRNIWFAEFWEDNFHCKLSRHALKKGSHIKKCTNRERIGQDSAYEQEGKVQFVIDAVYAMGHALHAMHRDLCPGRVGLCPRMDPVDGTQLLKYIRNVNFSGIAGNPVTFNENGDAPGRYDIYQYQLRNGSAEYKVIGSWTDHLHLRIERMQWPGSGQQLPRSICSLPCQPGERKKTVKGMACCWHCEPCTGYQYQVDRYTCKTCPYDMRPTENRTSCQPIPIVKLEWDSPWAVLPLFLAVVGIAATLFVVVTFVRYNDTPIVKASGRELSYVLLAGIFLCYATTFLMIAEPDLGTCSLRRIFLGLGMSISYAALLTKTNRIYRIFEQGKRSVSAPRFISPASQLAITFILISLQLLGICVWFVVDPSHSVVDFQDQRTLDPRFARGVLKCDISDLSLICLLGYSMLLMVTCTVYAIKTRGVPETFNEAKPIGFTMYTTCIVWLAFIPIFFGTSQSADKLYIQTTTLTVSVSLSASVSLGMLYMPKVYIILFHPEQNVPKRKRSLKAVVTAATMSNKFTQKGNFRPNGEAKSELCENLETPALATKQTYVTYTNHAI
Chain of Metabotropic glutamate receptor 2 (P31421 whole entry): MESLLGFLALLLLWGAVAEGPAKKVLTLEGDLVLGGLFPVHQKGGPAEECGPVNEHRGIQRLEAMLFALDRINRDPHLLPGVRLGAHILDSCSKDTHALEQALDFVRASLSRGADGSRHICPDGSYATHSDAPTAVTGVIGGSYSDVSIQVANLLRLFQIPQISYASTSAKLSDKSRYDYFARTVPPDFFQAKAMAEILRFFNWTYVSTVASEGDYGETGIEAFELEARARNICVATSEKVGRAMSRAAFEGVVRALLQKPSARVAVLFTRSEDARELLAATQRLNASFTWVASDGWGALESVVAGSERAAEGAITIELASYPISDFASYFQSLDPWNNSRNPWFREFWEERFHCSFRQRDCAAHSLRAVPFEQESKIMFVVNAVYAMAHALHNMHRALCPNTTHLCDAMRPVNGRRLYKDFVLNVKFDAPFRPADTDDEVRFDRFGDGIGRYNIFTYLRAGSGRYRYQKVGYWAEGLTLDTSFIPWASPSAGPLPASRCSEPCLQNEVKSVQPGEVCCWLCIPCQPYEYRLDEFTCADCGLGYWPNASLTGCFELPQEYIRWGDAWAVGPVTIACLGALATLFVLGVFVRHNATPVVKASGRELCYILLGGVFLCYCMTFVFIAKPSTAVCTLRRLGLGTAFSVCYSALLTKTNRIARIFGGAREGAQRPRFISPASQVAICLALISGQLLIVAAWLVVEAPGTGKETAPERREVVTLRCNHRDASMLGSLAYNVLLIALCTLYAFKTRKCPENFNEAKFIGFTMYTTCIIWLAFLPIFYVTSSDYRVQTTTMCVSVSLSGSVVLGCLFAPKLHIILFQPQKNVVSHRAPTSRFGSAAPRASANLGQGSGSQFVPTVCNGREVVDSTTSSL
Chain of Metabotropic glutamate receptor 8 (P70579 whole entry): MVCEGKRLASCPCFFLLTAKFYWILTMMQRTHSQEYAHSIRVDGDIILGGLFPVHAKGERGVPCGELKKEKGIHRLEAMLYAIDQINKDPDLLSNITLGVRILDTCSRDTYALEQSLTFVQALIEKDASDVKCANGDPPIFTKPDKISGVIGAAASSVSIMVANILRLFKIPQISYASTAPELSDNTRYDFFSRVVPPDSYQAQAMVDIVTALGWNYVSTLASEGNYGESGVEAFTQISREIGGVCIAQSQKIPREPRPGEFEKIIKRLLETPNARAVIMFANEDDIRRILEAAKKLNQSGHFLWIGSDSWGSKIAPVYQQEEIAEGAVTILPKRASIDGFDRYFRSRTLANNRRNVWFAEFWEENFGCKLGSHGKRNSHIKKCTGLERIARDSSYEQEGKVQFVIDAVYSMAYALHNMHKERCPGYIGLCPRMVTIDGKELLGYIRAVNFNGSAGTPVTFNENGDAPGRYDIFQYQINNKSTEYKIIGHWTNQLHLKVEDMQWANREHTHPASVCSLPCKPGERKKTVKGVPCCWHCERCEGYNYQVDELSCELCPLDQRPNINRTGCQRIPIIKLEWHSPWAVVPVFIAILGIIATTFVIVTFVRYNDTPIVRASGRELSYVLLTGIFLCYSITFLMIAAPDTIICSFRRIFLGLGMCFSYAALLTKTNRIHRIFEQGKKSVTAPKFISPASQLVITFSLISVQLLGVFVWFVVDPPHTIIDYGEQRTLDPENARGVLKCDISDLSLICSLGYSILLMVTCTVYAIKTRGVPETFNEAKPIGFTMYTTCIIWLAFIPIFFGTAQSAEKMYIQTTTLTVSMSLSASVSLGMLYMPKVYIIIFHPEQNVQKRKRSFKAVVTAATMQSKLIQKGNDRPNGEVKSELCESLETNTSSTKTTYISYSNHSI
Chain of Metabotropic glutamate receptor 8 (Rattus norvegicus) (P70579 whole entry): as above
Chain of Metabotropic glutamate receptor 6 (P35349 whole entry): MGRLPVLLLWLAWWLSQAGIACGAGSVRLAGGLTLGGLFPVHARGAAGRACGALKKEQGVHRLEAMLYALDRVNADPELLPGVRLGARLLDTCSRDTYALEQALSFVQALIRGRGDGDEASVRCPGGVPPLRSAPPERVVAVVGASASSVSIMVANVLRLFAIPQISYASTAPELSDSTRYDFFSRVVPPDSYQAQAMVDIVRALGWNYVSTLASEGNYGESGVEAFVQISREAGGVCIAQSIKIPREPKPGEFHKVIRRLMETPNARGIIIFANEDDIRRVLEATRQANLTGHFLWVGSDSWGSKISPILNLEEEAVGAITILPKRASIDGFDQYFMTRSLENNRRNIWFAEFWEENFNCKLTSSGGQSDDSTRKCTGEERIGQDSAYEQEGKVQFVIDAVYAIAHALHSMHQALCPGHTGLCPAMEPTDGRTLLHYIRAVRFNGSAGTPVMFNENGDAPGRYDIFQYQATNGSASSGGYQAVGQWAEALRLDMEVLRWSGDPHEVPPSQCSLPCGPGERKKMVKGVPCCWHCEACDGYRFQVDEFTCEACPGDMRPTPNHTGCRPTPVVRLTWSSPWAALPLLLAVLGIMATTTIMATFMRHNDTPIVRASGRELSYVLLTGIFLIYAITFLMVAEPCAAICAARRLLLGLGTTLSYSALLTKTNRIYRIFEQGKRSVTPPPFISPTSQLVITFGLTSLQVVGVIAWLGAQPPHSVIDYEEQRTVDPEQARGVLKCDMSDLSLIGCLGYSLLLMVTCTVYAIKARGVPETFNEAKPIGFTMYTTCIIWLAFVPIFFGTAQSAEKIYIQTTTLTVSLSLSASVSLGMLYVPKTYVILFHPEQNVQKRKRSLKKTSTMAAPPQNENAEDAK
Chain of Metabotropic glutamate receptor 4 (P31423 whole entry): as the sequence (P31423 whole entry) above
Chain of Metabotropic glutamate receptor 5 (P31424 whole entry): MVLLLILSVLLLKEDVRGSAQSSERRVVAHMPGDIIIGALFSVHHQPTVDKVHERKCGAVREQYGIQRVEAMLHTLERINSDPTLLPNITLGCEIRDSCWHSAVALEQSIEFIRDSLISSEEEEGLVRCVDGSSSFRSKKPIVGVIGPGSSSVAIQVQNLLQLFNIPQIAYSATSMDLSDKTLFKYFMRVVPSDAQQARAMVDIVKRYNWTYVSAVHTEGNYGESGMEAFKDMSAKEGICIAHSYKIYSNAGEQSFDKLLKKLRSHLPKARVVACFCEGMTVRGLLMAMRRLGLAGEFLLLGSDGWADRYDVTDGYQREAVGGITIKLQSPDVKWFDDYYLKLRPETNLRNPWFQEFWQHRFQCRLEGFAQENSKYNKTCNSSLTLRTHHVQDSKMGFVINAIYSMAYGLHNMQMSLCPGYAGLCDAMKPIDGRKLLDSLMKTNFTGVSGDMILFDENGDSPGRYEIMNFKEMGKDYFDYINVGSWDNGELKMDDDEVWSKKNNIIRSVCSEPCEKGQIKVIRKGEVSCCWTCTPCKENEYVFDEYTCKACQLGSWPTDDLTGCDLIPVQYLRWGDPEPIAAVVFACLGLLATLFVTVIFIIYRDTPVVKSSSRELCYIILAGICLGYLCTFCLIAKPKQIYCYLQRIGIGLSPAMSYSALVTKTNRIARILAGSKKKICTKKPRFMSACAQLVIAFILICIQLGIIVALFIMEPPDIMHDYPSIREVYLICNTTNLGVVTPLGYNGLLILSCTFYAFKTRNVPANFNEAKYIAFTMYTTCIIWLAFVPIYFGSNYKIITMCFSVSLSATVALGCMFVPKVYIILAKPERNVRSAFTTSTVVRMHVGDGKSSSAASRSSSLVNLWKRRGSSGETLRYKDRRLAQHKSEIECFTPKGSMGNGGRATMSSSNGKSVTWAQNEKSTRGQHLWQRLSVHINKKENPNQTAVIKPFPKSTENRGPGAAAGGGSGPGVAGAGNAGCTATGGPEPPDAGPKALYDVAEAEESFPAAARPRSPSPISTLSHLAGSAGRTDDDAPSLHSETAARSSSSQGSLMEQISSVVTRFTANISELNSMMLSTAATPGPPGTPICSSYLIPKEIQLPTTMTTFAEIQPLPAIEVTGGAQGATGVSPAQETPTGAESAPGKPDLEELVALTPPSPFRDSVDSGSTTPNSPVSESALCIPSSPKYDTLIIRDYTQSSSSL

In general, EC50 refers to the concentration giving half of the maximal effect. For `N[C@@]1(C(=O)O)C[C@H](C(=O)O)[C@H](C(=O)O)C1`, the EC50 was more than 1000 µM in [1]; 7.2 µM in assay [2]; more than 1000 µM in assay [3]; 18.4 µM in assay [4]; 1200 µM in assay [5]; 10.1 µM in assay [6].

Usually Emax stands for the greatest response seen or fitted, relative to the assay's reference. For the molecule `N[C@@]1(C(=O)O)C[C@@H](C(=O)O)N(C(=O)/C=C/C(=O)O)C1`, the EC50 is more than 5000 µM in [1]; 48.3 µM in [2]; more than 5000 µM in assay [3]; 378 µM in assay [4]; 56.2 µM in assay [6]; more than 5000 µM in assay [12]. Also, the Emax was found to be 75% in assay [7] and 36% in [8]. Besides, the Activity entry in assay [9] was “Agonist”; in [10], “Partial agonist”; in assay [11], “Agonist”.
